SMILES strings stand for the structures. ≈ marks a conversion by molar mass, not a printed value. Where “and” joins values, the source holds several entries; their conditions need not be identical. Identical values can stand only once.

The results in this text go back to ChEMBL document CHEMBL1134638, “Synthetic 2-aroylindole derivatives as a new class of potent tubulin-inhibitory, antimitotic agents” (J Med Chem, 2001).

The test system of one experiment is HeLa. The experiment in a line: In vitro inhibitory activity against HeLa/KB cells using XTT proliferation assay. The note with it: Homo sapiens. The format is functional, cell-based. In a few lines: (§1)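 XTT proliferation assay measuring cellular metabolic activity after 48 h incubation with compound. Compounds dissolved in DMSO at 1 mg/mL stock. IC50 or estimates obtained by nonlinear regression. Each experiment at least in duplicate.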

The next experiment addresses Tubulin beta chain (Bos taurus, UniProt Q6B856). As to the kind of experiment: Inhibition of tubulin polymerization. The format is functional.
For experiment [1], the system named is U373 MG. As to the kind of experiment: Cytotoxicity against U373 astrocytoma cells. In kind it is functional, cell-based, U-373MG ATCC. The note with it: Homo sapiens. In a few lines: as §1
The test system of another experiment is Tumor Cell line. The experiment in a line: Mean cytotoxicity against a panel of human tumor cell lines. The format is functional. An outline of the steps: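 Modified propidium iodide assay quantifying dead cells by DNA/RNA staining, run on a human tumor cell panel (breast, colon, stomach, lung, melanoma, ovary, renal, soft tissue lines). Growth inhibition expressed as % T/C; IC70 per line from concentration-viability plots. Mean IC70 is the geometric mean across lines; unreached values set to the lowest or highest concentration tested.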

Experiment [2] concerns U373 MG. The experiment in a line: (§2) Cell cycle arrest activity against U373 astrocytoma cells. In kind it is functional, cell-based, U-373MG ATCC. The note with it: Homo sapiens. An outline of the steps: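 U373 cells (5 × 10^6) exposed to compound for 24 h at 37 °C, trypsinised, washed in PBS, fixed in 80% methanol 30 min on ice. Stained with 20 µg/mL propidium iodide plus 1 mg/mL RNase A in PBS/0.1% saponin, 30 min at 37 °C. DNA content read by flow cytometry; G2/M fraction modelled. IC50 by nonlinear regression of dose-response.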

The test system of a further experiment is SK-OV-3. As to the kind of experiment: In vitro inhibitory activity against SK-OV-3 cells using XTT proliferation assay. In kind it is functional, cell-based. The note with it: Homo sapiens. In a few lines:
as §1

The target of experiment [3] is Tubulin beta chain (Bos taurus) (UniProt Q6B856). As to the kind of experiment: beta-Tubulin GTPase activity at 10 uM concentration. In a few lines: (§3)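 MAP-free purified bovine brain tubulin (1 mg/mL) in PEM pH 6.6 with 1 mM MgCl2, 100 µM [α-32P]GTP and 1 M monosodium glutamate. Compound added beforehand, final 1% DMSO. Incubated 1 h at 37 °C, stopped with 1% SDS. GDP/GTP separated by PEI-cellulose TLC in 0.35 M (NH4)2CO3 and quantified by phosphorimager as the GDP/GTP ratio.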
Tubulin beta chain (Bos taurus), sequence (Q6B856 whole entry): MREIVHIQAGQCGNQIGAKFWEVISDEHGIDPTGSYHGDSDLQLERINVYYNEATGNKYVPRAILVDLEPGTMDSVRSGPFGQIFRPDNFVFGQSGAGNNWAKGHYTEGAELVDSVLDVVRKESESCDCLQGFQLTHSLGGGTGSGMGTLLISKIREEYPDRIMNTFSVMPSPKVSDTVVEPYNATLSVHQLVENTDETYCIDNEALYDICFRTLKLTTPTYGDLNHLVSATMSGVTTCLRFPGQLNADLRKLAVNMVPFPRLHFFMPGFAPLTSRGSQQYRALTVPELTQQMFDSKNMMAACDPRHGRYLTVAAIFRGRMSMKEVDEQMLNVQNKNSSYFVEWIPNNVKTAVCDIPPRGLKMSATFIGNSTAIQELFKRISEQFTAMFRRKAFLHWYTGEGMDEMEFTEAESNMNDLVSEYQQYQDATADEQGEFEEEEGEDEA

Experiment [4] has the same target. The experiment in a line: beta-Tubulin GTPase activity at 1 uM concentration. In a few lines: as §3
In experiment [5] the test system is Mus musculus. The experiment in a line: Medium maximum body weight change in percentage against RXF 944LX cells for a dose of 200 [mg/kg], schedule of d1-5,8-12 by peroral administration in mice. The format is functional. In a few lines:
(§4)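 NMRI outbred nude mice aged 6–8 weeks, sex matched to the donor patient. About 25 mg tumor fragments (MEXF 989 or RXF 944L) implanted s.c. in both flanks. Once tumors reached 100–200 mm3, animals were randomized (6–12 tumors/group). Dosing 100 or 200 mg/kg/day orally on days 1–5 and 8–12, in 10% DMSO/PBS with 0.05% Tween 80. Calipers twice weekly. Outputs: T/C from median tumor weights, growth delay to 200% volume, and body weight change.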

Experiment [6] concerns Mus musculus. As to the kind of experiment: Growth delay until tumor doubling in days against MEXF 989 cells for a dose of 200 [mg/kg], schedule of d1-5,8-12 by peroral administration in mice. The format is functional. In a few lines: as §4
Experiment [7] deals with Mus musculus. As to the kind of experiment: Medium maximum body weight change in percentage against MEXF 989 cells for a dose of 100 [mg/kg], schedule of d1-5,8-12 by oral administration in mice. In kind it is functional. An outline of the steps:
as §4

In experiment [8] the test system is Mus musculus. As to the kind of experiment: Growth delay until tumor doubling in days against MEXF 989 cells for a dose of 100 [mg/kg], schedule of d1-5,8-12 in mice by oral administration. In kind it is functional. In a few lines:
as §4

In experiment [9] the test system is Mus musculus. The experiment in a line: Drug relative deaths against MEXF 989 cells for a dose of 200 [mg/kg], schedule of d1-5,8-12 by peroral administration in mice. The format is functional. An outline of the steps:
(§5)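 Outbred NMRI nude mice, 6-8 weeks old, sex matched to donor patient. s.c. fragments (~25 mg) implanted in both flanks. Randomised at 100-200 mm3, 6-12 tumors per group. Compound in DMSO diluted with PBS/0.05% Tween 80 to 10% final DMSO, given orally daily on days 1-5 and 8-12. Toxic deaths and body weight change recorded.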

The subject of experiment [10] is Mus musculus. As to the kind of experiment: Optimum tumor weight of treated / control animals in % (deviation) for a dose of 100 [mg/kg], schedule of d1-5,8-12 by oral administration in mice. The format is functional. In a few lines: as §4
In experiment [11] the test system is Mus musculus. As to the kind of experiment: Growth delay until tumor doubling in days against RXF 944LX cells for a dose of 100 [mg/kg], schedule of d1-5,8-12 by oral administration in mice. In kind it is functional. In a few lines: as §4
Experiment [12] relates to Mus musculus. As to the kind of experiment: Drug relative deaths against RXF 944LX cells for a dose of 100 [mg/kg], schedule of d1-5,8-12 by oral administration in mice. The format is functional. In a few lines:
as §5

For experiment [13], the system named is Mus musculus. As to the kind of experiment: Drug relative deaths against RXF 944LX cells for a dose of 200 [mg/kg], schedule of d1-5,8-12 by peroral administration in mice. The format is functional. In a few lines: as §5
Experiment [14] concerns Mus musculus. As to the kind of experiment: Medium maximum body weight change in percentage against RXF 944LX cells for a dose of 100 [mg/kg], schedule of d1-5,8-12 by oral administration in mice. In kind it is functional. In a few lines:
as §4

The test system of experiment [15] is Mus musculus. As to the kind of experiment: Medium maximum body weight change in percentage against MEXF 989 cells for a dose of 200 [mg/kg], schedule of d1-5,8-12 by peroral administration in mice. In kind it is functional. An outline of the steps: as §4
Experiment [16] deals with Mus musculus. The experiment in a line: Drug relative deaths against MEXF 989 cells for a dose of 100 [mg/kg], schedule of d1-5,8-12 by oral administration in mice. In kind it is functional. An outline of the steps: as §5
Experiment [17] deals with U373 MG. Described as §2. The note with it: Homo sapiens.

Tubulin beta chain, sequence (Q6B856 whole entry): as above

As to `COc1cccc(C(=O)c2cc3cc(OC)ccc3[nH]2)c1`, the IC50 with HeLa is 11 nM; on Tubulin beta chain, 530 nM; in the experiment on U373 MG [1], 28 nM; in the experiment on U373 MG [2], 10.7 nM; in the experiment on SK-OV-3, 11 nM. Further, in the experiment with Tumor Cell line, it took 0.27 µg/mL (≈ 0.96 µM) to reach the 70% level (IC70).

In the case of `COc1ccc2[nH]c(C(=O)c3cc(OC)c(OC)c(OC)c3)cc2c1`, the concentration for half-maximal inhibition (IC50) was found to be 29 nM with HeLa; 990 nM on Tubulin beta chain; 73 nM in the experiment with U373 MG [1]; 36.1 nM with U373 MG [2]; 58 nM in the experiment on SK-OV-3. Further, the IC70 in the experiment with Tumor Cell line came out at 0.17 µg/mL (≈ 0.498 µM).

`COC(=O)Nc1nc2cc(C(=O)c3cccs3)ccc2[nH]1`: the GTPase Activity in experiment [3] came to 9; in [4], 4.9.

Consider `COc1ccc2[nH]c(C(=O)c3ccccc3)cc2c1`, for which the IC50 with HeLa worked out at 68 nM; with U373 MG [1], 74 nM; in the experiment with SK-OV-3, 680 nM; in the experiment on U373 MG [17], 62.7 nM. Also, the BWC in the experiment on Mus musculus [5] amounted to 1%; with Mus musculus [7] it was 11%; in the experiment on Mus musculus [14] it was 11%; in the experiment with Mus musculus [15], 3%. Further, the GD200 in the experiment with Mus musculus [6] was 12.9 days; in the experiment on Mus musculus [8] it was 4.8 days; in the experiment with Mus musculus [11], -0.4 days. For the same molecule, the Activity with Mus musculus [9], in the experiment on Mus musculus [12], in the experiment with Mus musculus [13] and with Mus musculus [16] was 0% in each case. In addition, in the experiment on Tumor Cell line, the IC70 came out at 0.22 µg/mL (≈ 0.875 µM). Further, the “T/C (d)” value with Mus musculus [10] is 34% and 100%.
